In ChEMBL document CHEMBL4339192, “De Novo Designed Amphipathic α-Helical Antimicrobial Peptides Incorporating Dab and Dap Residues on the Polar Face To Treat the Gram-Negative Pathogen, Acinetobacter baumannii” (J Med Chem, 2019):
In brackets after ≈: the same amount, converted by molar mass. Where a SMILES comes first, the peptide text is derived from it. [ ]: non-standard residue; d: D form. Dap = NC[C@H](N)C(=O)O

Assays:
Acinetobacter baumannii [1] = test: Antibacterial activity against Acinetobacter baumannii isolate 9383370 measured after 24 hrs by microtiter dilution method; assay type: functional; conditions: isolate 9383370, 24 h
How it was run: (§1)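 Broth microdilution in Mueller-Hinton (MH) medium. […] Plates were incubated 24 h at 37 °C. MIC was the lowest peptide concentration that inhibited growth, based on three sets of replicates.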

Acinetobacter baumannii [2] = test: Antibacterial activity against Acinetobacter baumannii isolate 952654 measured after 24 hrs by microtiter dilution method; assay type: functional; conditions: isolate 952654, 24 h; how it was run: as §1
Acinetobacter baumannii [3] = test: Antibacterial activity against Acinetobacter baumannii isolate 977751 measured after 24 hrs by microtiter dilution method; assay type: functional; conditions: isolate 977751, 24 h; how it was run: as §1
Acinetobacter baumannii [4] = test: Antibacterial activity against polymyxin B/colistin-resistant Acinetobacter baumannii M89953 measured after 24 hrs by microtiter dilution method; assay type: functional; conditions: M89953, 24 h; how it was run: as §1
Acinetobacter baumannii [5] = test: Antibacterial activity against polymyxin B/colistin-resistant Acinetobacter baumannii M89941 measured after 24 hrs by microtiter dilution method; assay type: functional; conditions: M89941, 24 h; how it was run: as §1
Acinetobacter baumannii [6] = test: Antibacterial activity against polymyxin B/colistin-resistant Acinetobacter baumannii M89949 measured after 24 hrs by microtiter dilution method; assay type: functional; conditions: M89949, 24 h; how it was run: as §1
Acinetobacter baumannii [7] = test: Antibacterial activity against Acinetobacter baumannii isolate 1021371 measured after 24 hrs by microtiter dilution method; assay type: functional; conditions: isolate 1021371, 24 h; how it was run: as §1
[8] = Therapeutic index, ratio of HC50 for human RBC to MIC for polymyxin B/colistin-resistant Acinetobacter baumannii M89941; assay type: toxicity; conditions: human red blood cells, read-out: TI
How it was run: (§2)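 T.I. = HC50/MIC. For HC50, peptide (quantified by amino acid analysis) was two-fold serially diluted over 12 concentrations up to 1000 μg/mL. It was incubated with 1% fresh human erythrocytes in PBS, pH 7.4, for 18 h at 37 °C. After 800g centrifugation, hemoglobin was read at 570 nm against water (100%) and no-peptide (0%) controls. HC50 came from a lysis-versus-concentration plot, average of 3 replicates.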

[9] = Therapeutic index, ratio of HC50 for human RBC to MIC for polymyxin B/colistin-resistant Acinetobacter baumannii M89955; assay type: toxicity; conditions: human red blood cells, read-out: TI; how it was run: as §2
Acinetobacter baumannii [10] = test: Antibacterial activity against Acinetobacter baumannii isolate 1007660 measured after 24 hrs by microtiter dilution method; assay type: functional; conditions: isolate 1007660, 24 h; how it was run: as §1
[11] = Therapeutic index, ratio of HC50 for human RBC to MIC for polymyxin B/colistin-resistant Acinetobacter baumannii M89963; assay type: toxicity; conditions: human red blood cells, read-out: TI; how it was run: as §2
Acinetobacter baumannii [12] = test: Antibacterial activity against Acinetobacter baumannii isolate 1017395 measured after 24 hrs by microtiter dilution method; assay type: functional; conditions: isolate 1017395, 24 h; how it was run: as §1
[13] = Therapeutic index, ratio of HC50 for human RBC to MIC for polymyxin B/colistin-resistant Acinetobacter baumannii M89951; assay type: toxicity; conditions: human red blood cells, read-out: TI; how it was run: as §2
Acinetobacter baumannii [14] = test: Antibacterial activity against polymyxin B/colistin-resistant Acinetobacter baumannii M89955 measured after 24 hrs by microtiter dilution method; assay type: functional; conditions: M89955, 24 h; how it was run: as §1
Acinetobacter baumannii [15] = test: Antibacterial activity against polymyxin B/colistin-resistant Acinetobacter baumannii M89951 measured after 24 hrs by microtiter dilution method; assay type: functional; conditions: M89951, 24 h; how it was run: as §1
Acinetobacter baumannii [16] = test: Antibacterial activity against polymyxin B/colistin-resistant Acinetobacter baumannii M89963 measured after 24 hrs by microtiter dilution method; assay type: functional; conditions: M89963, 24 h; how it was run: as §1
Acinetobacter baumannii [17] = test: Antibacterial activity against Acinetobacter baumannii isolate 963659 measured after 24 hrs by microtiter dilution method; assay type: functional; conditions: isolate 963659, 24 h; how it was run: as §1
Acinetobacter baumannii [18] = test: Antibacterial activity against Acinetobacter baumannii isolate 963618 measured after 24 hrs by microtiter dilution method; assay type: functional; conditions: isolate 963618, 24 h; how it was run: as §1
Acinetobacter baumannii [19] = test: Antibacterial activity against Acinetobacter baumannii isolate 1001611 measured after 24 hrs by microtiter dilution method; assay type: functional; conditions: isolate 1001611, 24 h; how it was run: as §1
Acinetobacter baumannii [20] = test: Antibacterial activity against Acinetobacter baumannii isolate 1018887 measured after 24 hrs by microtiter dilution method; assay type: functional; conditions: isolate 1018887, 24 h; how it was run: as §1
Acinetobacter baumannii [21] = test: Antibacterial activity against Acinetobacter baumannii isolate 968886 measured after 24 hrs by microtiter dilution method; assay type: functional; conditions: isolate 968886, 24 h; how it was run: as §1
[22] = Therapeutic index, ratio of HC50 for human RBC to MIC for polymyxin B/colistin-resistant Acinetobacter baumannii M89953; assay type: toxicity; conditions: human red blood cells, read-out: TI; how it was run: as §2
Acinetobacter baumannii [23] = test: Antibacterial activity against Acinetobacter baumannii isolate 1010282 measured after 24 hrs by microtiter dilution method; assay type: functional; conditions: isolate 1010282, 24 h; how it was run: as §1
Acinetobacter baumannii [24] = test: Antibacterial activity against Acinetobacter baumannii isolate 961997 measured after 24 hrs by microtiter dilution method; assay type: functional; conditions: isolate 961997, 24 h; how it was run: as §1
[25] = Hemolytic activity against human RBC measured after 18 hrs by spectrophotometric method; assay type: ADME, cell-based, Erythrocyte; conditions: human red blood cells (erythrocytes)
How it was run: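 Peptide (amount by amino acid analysis), two-fold serial dilutions at 12 concentrations up to 1000 μg/mL, with 1% human erythrocytes in PBS pH 7.4, 37 °C, 18 h. Unlysed cells removed by centrifugation (800g); hemoglobin read at 570 nm. Water-lysed cells = 100%, no-peptide cells = 0%. HC50 from plot of % lysis vs concentration (μM), average of 3 replicates.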

Acinetobacter baumannii [26] = test: Ratio of MIC for Acinetobacter baumannii 649 measured in presence of 25% human serum to MIC for Acinetobacter baumannii 649 in absence of 25% human serum; assay type: functional
How it was run: (§3)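 Blood strain 649 was tested by MH broth microdilution with and without 25% (v/v) human serum added to the medium. The test used a final inoculum of 5 × 10^5 cfu/mL and incubation at 37 °C. The ratio is the MIC in serum over the MIC in MH alone.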

Acinetobacter baumannii [27] = test: Antibacterial activity against Acinetobacter baumannii isolate 1010245 measured after 24 hrs by microtiter dilution method; assay type: functional; conditions: isolate 1010245, 24 h; how it was run: as §1
Acinetobacter baumannii [28] = test: Antibacterial activity against Acinetobacter baumannii isolate 965463 measured after 24 hrs by microtiter dilution method; assay type: functional; conditions: isolate 965463, 24 h; how it was run: as §1
Acinetobacter baumannii [29] = test: Antibacterial activity against polymyxin B/colistin-resistant Acinetobacter baumannii M89952 measured after 24 hrs by microtiter dilution method; assay type: functional; conditions: M89952, 24 h; how it was run: as §1
[30] = Therapeutic index, ratio of HC50 for human RBC to MIC for polymyxin B/colistin-resistant Acinetobacter baumannii M89949; assay type: toxicity; conditions: human red blood cells, read-out: TI; how it was run: as §2
Acinetobacter baumannii [31] = test: Antibacterial activity against Acinetobacter baumannii 649 measured after 24 hrs by microtiter dilution method; assay type: functional; conditions: Acinetobacter baumannii, 649, 24 h; how it was run: as §1
Acinetobacter baumannii [32] = test: Antibacterial activity against Acinetobacter baumannii isolate 1035794 measured after 24 hrs by microtiter dilution method; assay type: functional; conditions: isolate 1035794, 24 h; how it was run: as §1
Acinetobacter baumannii [33] = test: Antibacterial activity against Acinetobacter baumannii isolate 981650 measured after 24 hrs by microtiter dilution method; assay type: functional; conditions: isolate 981650, 24 h; how it was run: as §1
Acinetobacter baumannii [34] = test: Antibacterial activity against Acinetobacter baumannii isolate 1002956 measured after 24 hrs by microtiter dilution method; assay type: functional; conditions: isolate 1002956, 24 h; how it was run: as §1
Acinetobacter baumannii [35] = test: Antibacterial activity against Acinetobacter baumannii isolate 1035166 measured after 24 hrs by microtiter dilution method; assay type: functional; conditions: isolate 1035166, 24 h; how it was run: as §1
[36] = Therapeutic index, ratio of HC50 for human RBC to MIC for polymyxin B/colistin-resistant Acinetobacter baumannii M89952; assay type: toxicity; conditions: human red blood cells, read-out: TI; how it was run: as §2
Acinetobacter baumannii [37] = test: Antibacterial activity against Acinetobacter baumannii isolate 964304 measured after 24 hrs by microtiter dilution method; assay type: functional; conditions: isolate 964304, 24 h; how it was run: as §1
Acinetobacter baumannii [38] = test: Antibacterial activity against Acinetobacter baumannii 649 measured after 24 hrs in presence of 25% human serum by microtiter dilution method; assay type: functional; conditions: Acinetobacter baumannii, 649, 24 h; how it was run: as §3

## CC(=O)N[C@H](CCCCN)C(=O)N[C@H](CC(C)C)C(=O)N[C@@H](CN)C(=O)N[C@H](CO)C(=O)N[C@H](CC(C)C)C(=O)N[C@H](CC(C)C)C(=O)N[C@@H](CN)C(=O)N[C@@H](C(=O)N[C@H](CC(C)C)C(=O)N[C@H](CO)C(=O)N[C@@H](CN)C(=O)N[C@H](C)C(=O)N[C@H](C)C(=O)N[C@H](C)C(=O)N[C@H](C)C(=O)N[C@H](C)C(=O)N[C@H](CC(C)C)C(=O)N[C@@H](CN)C(=O)N[C@@H](C(=O)N[C@H](CC(C)C)C(=O)N[C@H](CC(C)C)C(=O)N[C@@H](CN)C(=O)N[C@H](C)C(=O)N[C@H](CC(C)C)C(=O)N[C@H](CO)C(=O)N[C@@H](CN)C(N)=O)[C@H](C)O)[C@H](C)O (Ac-[dK][dL][Dap][dS][dL][dL][Dap][dT][dL][dS][Dap][dA][dA][dA][dA][dA][dL][Dap][dT][dL][dL][Dap][dA][dL][dS][Dap]-NH2)
Acinetobacter baumannii [1]
  MIC: 1.6 µM (≈ 4 µg/mL)
Acinetobacter baumannii [2]
  MIC: 6.4 µM (≈ 16 µg/mL)
Acinetobacter baumannii [3]
  MIC: 0.8 µM (≈ 2 µg/mL)
Acinetobacter baumannii [4]
  MIC: 1.6 µM (≈ 4 µg/mL)
Acinetobacter baumannii [5]
  MIC: 1.6 µM (≈ 4 µg/mL)
Acinetobacter baumannii [6]
  MIC: 0.8 µM (≈ 2 µg/mL)
Acinetobacter baumannii [7]
  MIC: 0.8 µM (≈ 2 µg/mL)
[8]
  selectivity ratio: 2.2
[9]
  selectivity ratio: 2.2
Acinetobacter baumannii [10]
  MIC: 3.2 µM (≈ 8 µg/mL)
[11]
  selectivity ratio: 2.2
Acinetobacter baumannii [12]
  MIC: 3.2 µM (≈ 8 µg/mL)
[13]
  selectivity ratio: 2.2
Acinetobacter baumannii [14]
  MIC: 1.6 µM (≈ 4 µg/mL)
Acinetobacter baumannii [15]
  MIC: 0.8 µM (≈ 2 µg/mL)
Acinetobacter baumannii [16]
  MIC: 1.6 µM (≈ 4 µg/mL)
Acinetobacter baumannii [17]
  MIC: 3.2 µM (≈ 8 µg/mL)
Acinetobacter baumannii [18]
  MIC: 1.6 µM (≈ 4 µg/mL)
Acinetobacter baumannii [19]
  MIC: 1.6 µM (≈ 4 µg/mL)
Acinetobacter baumannii [20]
  MIC: 3.2 µM (≈ 8 µg/mL)
Acinetobacter baumannii [21]
  MIC: 1.6 µM (≈ 4 µg/mL)
[22]
  selectivity ratio: 2.2
Acinetobacter baumannii [23]
  MIC: 1.6 µM (≈ 4 µg/mL)
Acinetobacter baumannii [24]
  MIC: 3.2 µM (≈ 8 µg/mL)
[25]
  HC50 at 18 h: 2900 nM
Acinetobacter baumannii [26]
  Ratio: 4 - 16
Acinetobacter baumannii [27]
  MIC: 0.8 µM (≈ 2 µg/mL)
Acinetobacter baumannii [28]
  MIC: 3.2 µM (≈ 8 µg/mL)
Acinetobacter baumannii [29]
  MIC: 1.6 µM (≈ 4 µg/mL)
[30]
  selectivity ratio: 2.2
Acinetobacter baumannii [31]
  MIC: 0.8 µM (≈ 2 µg/mL)
Acinetobacter baumannii [32]
  MIC: 1.6 µM (≈ 4 µg/mL)
Acinetobacter baumannii [33]
  MIC: 1.6 µM (≈ 4 µg/mL)
Acinetobacter baumannii [34]
  MIC: 1.6 µM (≈ 4 µg/mL)
Acinetobacter baumannii [35]
  MIC: 3.2 µM (≈ 8 µg/mL)
[36]
  selectivity ratio: 2.2
Acinetobacter baumannii [37]
  MIC: 3.2 µM (≈ 8 µg/mL)
Acinetobacter baumannii [38]
  MIC: 12.5 µM
